{
  "source": "ChEMBL document CHEMBL3352597",
  "about": "“Heck products of parthenolide and melampomagnolide-B as anticancer modulators that modify cell cycle progression” (Eur J Med Chem, 2014)",
  "note": "Activity calls are given as the source filed them. No cut-off for these calls is given here.",
  "data": [
    {"tested_on": "Oocyte", "test": "Induction of immature stage VI Xenopus oocyte maturation assessed as stimulation of progesterone-mediated maturation measured as germinal vesicle (nuclear) breakdown at 100 uM after overnight incubation", "format": "functional, cell-based", "how_it_was_run": "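Oocytes (20 per well) pre-treated overnight with compound (100 μM final, DMSO) or DMSO vehicle, then stimulated with 2 μg/ml progesterone. GVBD (animal-pole white spot) scored at the time 50% of DMSO controls reach GVBD. Rate relative to control: 1.0 means no difference, above 1.0 acceleration, below 1.0 delay, 0.0 no maturation. Differences over 20% followed up.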", "values": [
      {"smiles": "C[C@@]12CC/C=C(/CO)CC[C@@H]3/C(=C\\c4ccc(N)cc4)C(=O)O[C@@H]3[C@@H]1O2", "Activity": "Active"},
      {"smiles": "C[C@@]12CC/C=C(/CO)CC[C@@H]3/C(=C\\c4ncc[nH]4)C(=O)O[C@@H]3[C@@H]1O2", "Activity": "Active"},
      {"smiles": "C[C@@]12CC/C=C(/CO)CC[C@@H]3/C(=C\\c4cccs4)C(=O)O[C@@H]3[C@@H]1O2", "Activity": "Active"},
      {"smiles": "C[C@@]12CC/C=C(/CO)CC[C@@H]3/C(=C\\c4cccc(C(F)(F)F)c4)C(=O)O[C@@H]3[C@@H]1O2", "Activity": "Active"}
    ]}
  ]
}
